Test results taken from ChEMBL document CHEMBL6083225, “Copper selective 8-aminoquinoline based tetradentate chelators as anticancer agents” (RSC Med Chem, 2024).
The source made the active and inactive calls. No cut-off for these calls is given here.

Experiments:
A-375 = experiment: Cytotoxicity against human A-375 cells assessed as cell viability incubated for 48 hrs by MTT assay; format: functional, cell-based; details: A-375, 48 h
How it was run: (§1)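 5000 cells/well preincubated 24 h at 37 °C, 5% CO₂, then exposed to 3.1–100 μM for 48 h; untreated control, 5-FU positive control. MTT at 0.5 mg/mL in FBS-free DMEM for 4 h, formazan dissolved in DMSO, absorbance read at 570 nm. IC50 taken as half-maximal inhibitory concentration; mean ± SD of at least three independent experiments.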

A549 = experiment: Cytotoxicity against human A549 cells assessed as cell viability incubated for 48 hrs by MTT assay; format: functional, cell-based; details: A549, 48 h
How it was run: (§2)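 Cells seeded at 5000/well, held 24 h at 37 °C, 5% CO2, then exposed 48 h to 100, 50, 25, 12.5, 6.3 or 3.1 μM, with an untreated control. Then 0.5 mg mL⁻¹ MTT in FBS-free DMEM for 4 h at 37 °C, formazan dissolved in DMSO and read at 570 nm. IC50 is the mean ± SD of at least three independent experiments; 5-FU served as positive control.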

COLO-829 = experiment: Cytotoxicity against human COLO-829 cells assessed as cell viability incubated for 48 hrs by MTT assay; format: functional, cell-based; details: COLO-829, 48 h; how it was run: as §2
HeLa [1] = experiment: Cytotoxicity against human HeLa cells assessed as cell viability incubated for 48 hrs by MTT assay; format: functional, cell-based; how it was run: as §1
HepG2 = experiment: Cytotoxicity against human HepG2 cells assessed as cell viability incubated for 48 hrs by MTT assay; format: functional, cell-based; details: HepG2, 48 h; how it was run: as §2
[2] = Cytotoxicity against human HaCaT cells assessed as cell viability incubated for 48 hrs by MTT assay; format: toxicity, cell-based; how it was run: as §2
[3] = Selectivity index, ratio of IC50 for cytotoxicity against human HaCaT cells assessed as cell viability to IC50 for cytotoxicity against human A549 cells assessed as cell viability; format: toxicity, cell-based; details: HaCaT cells versus A549 cells
How it was run: (§3)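 Selectivity index is IC50 in non-cancer HaCaT keratinocytes divided by IC50 in the cancer line. Both IC50 values came from MTT viability after 48 h exposure (5000 cells/well, 3.1–100 μM, absorbance at 570 nm), each a mean of at least three independent experiments.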

[4] = Selectivity index, ratio of IC50 for cytotoxicity against human HaCaT cells assessed as cell viability to IC50 for cytotoxicity against human HeLa cells assessed as cell viability; format: toxicity, cell-based; details: HaCaT cells versus HeLa cells, read-out: Ratio IC50; how it was run: as §3
[5] = Selectivity index, ratio of IC50 for cytotoxicity against human HaCaT cells assessed as cell viability to IC50 for cytotoxicity against human HepG2 cells assessed as cell viability; format: toxicity, cell-based; details: HaCaT cells versus HepG2 cells; how it was run: as §3
HeLa [6] = experiment: Antiproliferative activity against human HeLa cells assessed as inhibition of colony formation at 1.5 to 12 uM incubated for 14 days by crystal violet staining based analysis; format: functional, cell-based; details: dose 1.5-12 µM, time 14.0 day
How it was run: (§4)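 1000 HeLa cells per 3.5 cm dish, treated after attachment with 0, 1.5, 3, 6 or 12 μM for 14 days, medium refreshed every 2 days. Cells were fixed in 100% methanol for 30 min and stained with 0.1% crystal violet for 30 min. Colonies were imaged and counted, normalised to control wells. At least triplicate.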

HeLa [7] = experiment: Antiproliferative activity against human HeLa cells assessed as inhibition of colony formation at 12 uM incubated for 14 days by crystal violet staining based analysis; format: functional, cell-based; details: time 14.0 day; how it was run: as §4
HeLa [8] = experiment: Anti-migration activity in human HeLa cells assessed as increase in wound width at 14.5 uM incubated 24 hrs by wound-healing assay (reference value: 61%); format: functional
HeLa [9] = experiment: Anti-migration activity in human HeLa cells assessed as inhibition of cell migration at 14.5 uM incubated 24 hrs by wound-healing assay; format: functional; design: scale not given: the % may be the effect or the level left
HeLa [10] = experiment: Induction of apoptosis in human HeLa cells assessed as viable cells at 3.7 uM incubated for 48 hrs by Annexin V-FITC/PI staining based flow cytometry analysis (reference value: 91.2%); format: functional; details: read-out: Activity
HeLa [11] = experiment: Induction of apoptosis in human HeLa cells assessed as early apoptotic cells at 3.7 uM incubated for 48 hrs by Annexin V-FITC/PI staining based flow cytometry analysis (reference value: 2.56%); format: functional
HeLa [12] = experiment: Induction of apoptosis in human HeLa cells assessed as late apoptotic cells at 3.7 uM incubated for 48 hrs by Annexin V-FITC/PI staining based flow cytometry analysis (reference value: 6.10 %); format: functional
HeLa [13] = experiment: Induction of apoptosis in human HeLa cells assessed as necrotic cells at 3.7 uM incubated for 48 hrs by Annexin V-FITC/PI staining based flow cytometry analysis (reference value: 0.12%); format: functional
HeLa [14] = experiment: Induction of apoptosis in human HeLa cells assessed as viable cells at 7.3 uM incubated for 48 hrs by Annexin V-FITC/PI staining based flow cytometry analysis (reference value: 91.2%); format: functional; details: read-out: Activity
HeLa [15] = experiment: Induction of apoptosis in human HeLa cells assessed as early apoptotic cells at 7.3 uM incubated for 48 hrs by Annexin V-FITC/PI staining based flow cytometry analysis (reference value: 2.56%); format: functional
HeLa [16] = experiment: Induction of apoptosis in human HeLa cells assessed as late apoptotic cells at 7.3 uM incubated for 48 hrs by Annexin V-FITC/PI staining based flow cytometry analysis (reference value: 6.10 %); format: functional
HeLa [17] = experiment: Induction of apoptosis in human HeLa cells assessed as necrotic cells at 7.3 uM incubated for 48 hrs by Annexin V-FITC/PI staining based flow cytometry analysis (reference value: 0.12%); format: functional
HeLa [18] = experiment: Induction of apoptosis in human HeLa cells assessed as viable cells at 14.5 uM incubated for 48 hrs by Annexin V-FITC/PI staining based flow cytometry analysis (reference value: 91.2%); format: functional; details: read-out: Activity
HeLa [19] = experiment: Induction of apoptosis in human HeLa cells assessed as early apoptotic cells at 14.5 uM incubated for 48 hrs by Annexin V-FITC/PI staining based flow cytometry analysis (reference value: 2.56%); format: functional
HeLa [20] = experiment: Induction of apoptosis in human HeLa cells assessed as late apoptotic cells at 14.5 uM incubated for 48 hrs by Annexin V-FITC/PI staining based flow cytometry analysis (reference value: 6.10 %); format: functional
HeLa [21] = experiment: Induction of apoptosis in human HeLa cells assessed as necrotic cells at 14.5 uM incubated for 48 hrs by Annexin V-FITC/PI staining based flow cytometry analysis (reference value: 0.12%); format: functional
HeLa [22] = experiment: Induction of apoptosis in human HeLa cells assessed as necrotic cells incubated for 48 hrs by Annexin V-FITC/PI staining based flow cytometry analysis; format: functional, cell-based; details: dose 3.7-14.5 µM
HeLa [23] = experiment: Induction of ROS production in human HeLa cells at 3.7 uM incubated for 48 hrs by H2DCFDA dye-based flow cytometry analysis; format: functional
How it was run: (§5)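 HeLa cells exposed to 0, 3.7, 7.3 or 14.5 μM for 48 h, trypsinised, washed in PBS, then loaded with H₂DCFDA (final 10 μM) at 37 °C for 30 min in the dark. DCF fluorescence (ex 498/em 522 nm) read by flow cytometry and expressed as percent of untreated cells. At least triplicate.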

HeLa [24] = experiment: Induction of ROS production in human HeLa cells at 7.3 uM incubated for 48 hrs by H2DCFDA dye-based flow cytometry analysis; format: functional; how it was run: as §5
HeLa [25] = experiment: Induction of ROS production in human HeLa cells at 14.5 uM incubated for 48 hrs by H2DCFDA dye-based flow cytometry analysis; format: functional; how it was run: as §5
HeLa [26] = experiment: Induction of ROS production in human HeLa cells incubated for 48 hrs by H2DCFDA dye-based flow cytometry analysis; format: functional, cell-based; details: dose 3.7-14.5 µM; how it was run: as §5
Mitochondrial membrane [27] = experiment: Induction of mitochondrial membrane potential depolarization in human HeLa cells assessed as decrease in red to green fluorescence intensity ratio at 3.7 to 14.5 uM incubated for 48 hrs by JC-1 staining based flow cytometric analysis; details: dose 3.7-14.5 µM
How it was run: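 HeLa cells attached overnight, then treated at 0, 3.7, 7.3 or 14.5 μM for 48 h and stained with JC-1. Red (590 nm) and green (527–529 nm) fluorescence measured by flow cytometry. Red/green ratio expressed as percent of untreated cells; one-way ANOVA, at least triplicate.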

Mitochondrial membrane [28] = experiment: Induction of mitochondrial membrane potential depolarization in human HeLa cells assessed as green fluorescence intensity at 3.7 uM incubated for 48 hrs by JC-1 staining based flow cytometric analysis (reference value: 3.28); format: cell membranes
How it was run: (§6)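 HeLa cells grown in 10 cm dishes and left to attach overnight, then treated 48 h at 0, 3.7, 7.3 or 14.5 μM. Stained with JC-1 per kit instructions. Red (J-aggregate, 590 nm) and green (monomer, 527–529 nm) fluorescence read by flow cytometry. Red/green ratio expressed as % of untreated cells. At least triplicate; one-way ANOVA.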

Mitochondrial membrane [29] = experiment: Induction of mitochondrial membrane potential depolarization in human HeLa cells assessed as red fluorescence intensity at 3.7 uM incubated for 48 hrs by JC-1 staining based flow cytometric analysis (reference value: 95.8); format: cell membranes; how it was run: as §6
Mitochondrial membrane [30] = experiment: Induction of mitochondrial membrane potential depolarization in human HeLa cells assessed as green fluorescence intensity at 7.3 uM incubated for 48 hrs by JC-1 staining based flow cytometric analysis (reference value: 3.28; format: cell membranes; how it was run: as §6
Mitochondrial membrane [31] = experiment: Induction of mitochondrial membrane potential depolarization in human HeLa cells assessed as red fluorescence intensity at 7.3 uM incubated for 48 hrs by JC-1 staining based flow cytometric analysis (reference value: 95.8); format: cell membranes; how it was run: as §6
Mitochondrial membrane [32] = experiment: Induction of mitochondrial membrane potential depolarization in human HeLa cells assessed as green fluorescence intensity at 14.5 uM incubated for 48 hrs by JC-1 staining based flow cytometric analysis (reference value: 3.28); format: cell membranes; how it was run: as §6
Mitochondrial membrane [33] = experiment: Induction of mitochondrial membrane potential depolarization in human HeLa cells assessed as red fluorescence intensity at 14.5 uM incubated for 48 hrs by JC-1 staining based flow cytometric analysis (reference value: 95.8); format: cell membranes; how it was run: as §6

CN(C)CCNCCc1ccc2c(Cl)cc(Cl)c(N)c2n1.Cl.Cl.Cl
IC50 (A-375): 38.1 µM
IC50 (A549): 16.2 µM
IC50 (COLO-829): 40.2 µM
IC50 (HeLa [1]): 14.5 µM
Activity (HeLa [1]; dose <= 100.0 µM): Dose-dependent-effect
IC50 (HepG2): 16.6 µM
IC50 at 48 h [2]: 41.1 µM
selectivity ratio [3]: 2.5
selectivity ratio [4]: 2.8
selectivity ratio [5]: 2.5
Activity (HeLa [6]): Active
Activity (HeLa [7]): Active
Activity (HeLa [8]): 74%
Activity (HeLa [9]): 33%
viability at 3.7 µM (HeLa [10]): 90.6%
Activity (HeLa [11]): 2.56%
Activity (HeLa [12]): 6.48%
Activity (HeLa [13]): 0.33%
viability at 7.3 µM (HeLa [14]): 85.3%
Activity (HeLa [15]): 6.06%
Activity (HeLa [16]): 8.49%
Activity (HeLa [17]): 0.1%
viability at 14.5 µM (HeLa [18]): 49.3%
Activity (HeLa [19]): 21.6%
Activity (HeLa [20]): 28.9%
Activity (HeLa [21]): 0.15%
Activity (HeLa [22]): Dose-dependent-effect
Activity (HeLa [23]): 125%
Activity (HeLa [24]): 138%
Activity (HeLa [25]): 150%
Activity (HeLa [26]): Dose-dependent-effect
Activity (Mitochondrial membrane [27]): Active
Flu intensity (Mitochondrial membrane [28]): 5.51
Flu intensity (Mitochondrial membrane [29]): 93.9
Flu intensity (Mitochondrial membrane [30]): 8.25
Flu intensity (Mitochondrial membrane [31]): 91.2
Flu intensity (Mitochondrial membrane [32]): 37.3
Flu intensity (Mitochondrial membrane [33]): 61.8

O=c1[nH]cc(F)c(=O)[nH]1 [FLUOROURACIL]
IC50 (A549): 72.6 µM
IC50 (COLO-829): 48.7 µM
IC50 (HeLa [1]): 14.5 µM
IC50 (HepG2): 16.6 µM
IC50 at 48 h [2]: 30 µM
